The whole screen tested about 96,000 compounds, of which about 140 (0.15%) were called active. This is one part of a sample in which actives are shown more often than they occur. A number with no mark means an inactive call.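 The calls were made as follows: active = mean replicate inhibition above about 25%, with at least 55% of replicates also reaching it (limit read from the data, passing the limit was not always enough); inconclusive = only one of those two conditions met; inactive = neither condition met.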

For the assay, the target named is Lysine-specific demethylase 4C (Homo sapiens) (UniProt Q9H3R0). Nature of the assay: inhibitors of GASC-1 (KDM4C) histone demethylase, primary screen, biochemical, single concentration HTS (AID 720574). The conditions noted are these: GST-KDM4C 2-372, H3K9me3 peptide, LANCE TR-FRET; at 12.5 µM; active compounds read high. In short, it runs like this: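 Test system – GST-tagged GASC-1 (JMJD2C) catalytic fragment, aa 2-372 · Medium – HEPES buffer, pH 7.5, plus ascorbate · Reagent – H3K9me3 peptide with Fe(II)/2OG · Compound – one test concentration per compound · Timing – 30 min reaction, 60 min detection, RT · Technique – TR-FRET with Eu antibody and ULight streptavidin, EDTA stop · Read-out basis – inhibition from TR-FRET ratio decrease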
Chain of Lysine-specific demethylase 4C (Homo sapiens) (Q9H3R0 2-372 limits assumed): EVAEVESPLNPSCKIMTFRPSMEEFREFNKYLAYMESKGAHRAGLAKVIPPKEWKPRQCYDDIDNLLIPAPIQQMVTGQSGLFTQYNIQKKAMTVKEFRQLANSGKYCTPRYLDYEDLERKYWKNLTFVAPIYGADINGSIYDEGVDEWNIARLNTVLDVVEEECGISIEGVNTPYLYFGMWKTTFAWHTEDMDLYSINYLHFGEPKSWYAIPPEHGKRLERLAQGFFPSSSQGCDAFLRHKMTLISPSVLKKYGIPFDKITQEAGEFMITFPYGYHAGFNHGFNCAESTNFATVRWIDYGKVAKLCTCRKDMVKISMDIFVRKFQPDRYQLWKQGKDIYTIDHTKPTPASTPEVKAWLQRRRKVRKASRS
In the case of `Cc1ccccc1S(=O)(=O)N1[C@H](CO)[C@@H](c2ccc(-c3ccccc3)cc2)[C@@H]1C#N`, the inhibition (as a rule, the change of the read-out against control, counted positive when it falls) is -3.67%.

Consider `O=C(C1CCC1)N1C[C@@H]2N[C@H](C1)C2c1ccc(-c2cncnc2)cc1` (stereo partly specified), for which the inhibition was 0.917%.

Take `CCCNC(=O)N(C)C[C@H]1Oc2cc(C#C[C@@H](C)O)ccc2S(=O)(=O)N([C@H](C)CO)C[C@H]1C`: the inhibition was 7.38%.

Regarding `O=C(C[C@@H]1C[C@H]2c3cc(NC(=O)Nc4ccccc4)ccc3O[C@H]2[C@@H](CO)O1)NC1CCCCC1`, the inhibition was -1.66%.

Consider `COc1ccccc1-c1cn(CC[C@@H]2CC[C@H](NC(=O)c3ccccc3F)[C@H](CO)O2)nn1`, for which the inhibition is -1.5%.

For the molecule `O=C(Cc1ccncc1)N[C@@H]1CC[C@H](CCn2cc(-c3ccccc3F)nn2)O[C@H]1CO`, the inhibition was -1.33%.

For the molecule `CC(C)NC(=O)N(C)C[C@@H]1OCCCC[C@@H](C)Oc2ccc(NC(=O)NC3CCCCC3)cc2C(=O)N([C@@H](C)CO)C[C@@H]1C`, the inhibition is 0.134%.

Turning to `CO[C@@H]1CN(C)C(=O)c2cc(NC(=O)Nc3cc(F)ccc3F)ccc2OC[C@H](C)N(C(=O)c2ccccn2)C[C@@H]1C`, the inhibition is -1.15%.

As for `O=C(C1CCOCC1)N1C[C@H]2[C@@H](c3ccccc31)[C@@H](CO)N2Cc1ccccc1`, the inhibition was 2.96%.

For the molecule `CC(C)(C)[S@](=O)N1Cc2cc(C(=O)N[C@@H]3CCN(Cc4ccccc4)C3)nc(-c3cccc(-c4ccncc4)c3)c2[C@@H]1CCO`, the inhibition was -0.764%.

`CCNC(=O)C[C@@H]1CC[C@@H]2[C@H](COc3ccc(NS(=O)(=O)c4ccccc4C)cc3C(=O)N2C)O1`: the inhibition is 2.37%.

With `CO[C@H]1CN(C)C(=O)c2ccc(NC(=O)C3CCC3)cc2OC[C@H](C)NC[C@@H]1C`, the inhibition is -0.842%.

On to `CNC(=O)C[C@@H]1CC[C@@H]2[C@@H](COc3ccc(NC(=O)Nc4ccccc4OC)cc3C(=O)N2C)O1`, for which the inhibition is -0.148%.

In the case of `C[C@H]1CN([C@@H](C)CO)C(=O)c2cccc(NC(=O)CCCCCC(=O)Nc3ccccc3N)c2O[C@@H]1CN(C)C(=O)NC1CCCCC1`, the inhibition was 0.11%.

In the case of `COc1ccc(CNC(=O)C[C@H]2CC[C@@H]3[C@H](COc4ccc(NC(=O)C5CC5)cc4C(=O)N3C)O2)cc1`, the inhibition is 0.0505%.

`CCC(=O)N1CC(=O)N2[C@H](CO)[C@@H](c3ccc(-c4ccc(C(=O)N(C)C)cc4)cc3)[C@@H]2C1`: the inhibition is -0.23%.

`C/C=C/c1ccc([C@@H]2[C@H](CO)N(CC3CCOCC3)C23CN(S(=O)(=O)CC)C3)cc1`: the inhibition was 0.162%.

For `COc1ccc(NC(=O)N(C)C[C@H]2OCCCC[C@@H](C)Oc3ccc(NC(=O)NC4CCCCC4)cc3C(=O)N([C@H](C)CO)C[C@H]2C)cc1`, the inhibition is -1.08%.

`CC(=O)N1[C@H](CO)[C@@H](c2ccccc2)[C@@H]1CN(CC(C)C)C(=O)c1ccccn1`: the inhibition was 4.04%.

For `C[C@H](CO)N1C[C@H](C)[C@@H](CN(C)C(=O)C2CC2)Oc2cc(C#CC(C)(C)O)ccc2S1(=O)=O`, the inhibition was -1.72%.

Regarding `C[C@@H]1CN([C@@H](C)CO)S(=O)(=O)c2ccc(C#Cc3ccc(F)cc3)cc2O[C@H]1CN(C)C(=O)NC1CCCC1`, the inhibition was 55.9% (active).

Take `CCC(=O)Nc1ccc2c(c1)C(=O)N(C)C[C@@H](OC)[C@H](C)CN(Cc1cccnc1)[C@@H](C)CO2`: the inhibition is -0.624%.

For the molecule `CC(C)NC(=O)N1[C@H](CNC(=O)CN(C)C)[C@@H](c2ccccc2)[C@@H]1CO`, the inhibition was -0.351%.

With `COc1ccc(S(=O)(=O)N[C@H]2CC[C@H](CCn3cc(C(C)C)nn3)O[C@@H]2CO)cc1`, the inhibition was 0.0615%.

For the molecule `CCCN1C[C@H](C)[C@@H](OC)CN(C)C(=O)c2ccc(NC(=O)CC)cc2OC[C@@H]1C`, the inhibition was 2.58%.

For the molecule `O=C(CC(F)(F)F)N1C[C@H]2[C@@H](c3ccccc31)[C@H](CO)N2C(=O)Cc1ccccc1`, the inhibition is -2.83%.

With `CO[C@@H]1CN(C)C(=O)c2cc(NC(=O)c3cccc(Oc4ccccc4)c3)ccc2OC[C@H](C)NC[C@@H]1C`, the inhibition is -0.467%.

For the molecule `CN(C)Cc1cn(CC[C@H]2CC[C@@H](NS(=O)(=O)c3ccccc3)[C@H](CO)O2)nn1`, the inhibition was 0.714%.

On to `CO[C@H]1CN(C)C(=O)c2ccc(NC(C)=O)cc2OC[C@@H](C)N(C(=O)CN(C)C)C[C@@H]1C`, for which the inhibition was -0.377%.

For `C[C@@H]1CN([C@@H](C)CO)C(=O)c2cc(C#C[C@@H](C)O)cnc2O[C@H]1CN(C)CC1CCOCC1`, the inhibition is 4.17%.

`CCCC(=O)N1CCC2(CC1)CN[C@H](CO)c1[nH]c3cc(OC)ccc3c12`: the inhibition was -0.39%.

For the molecule `CO[C@H]1CN(C)C(=O)c2ccc(NC(=O)Cc3ccccc3)cc2OC[C@@H](C)N(C(C)=O)C[C@H]1C`, the inhibition was -0.332%.

Take `CCNC(=O)Nc1ccc2c(c1)C(=O)N(C)[C@H]1CC[C@@H](CC(=O)N[C@@H](C)c3ccccc3)O[C@H]1CO2`: the inhibition is 0.198%.

As for `C[C@H]1CN([C@@H](C)CO)C(=O)c2cc(C#Cc3ccccc3F)cnc2O[C@H]1CN(C)C`, the inhibition is 28.4% (active).

Take `C[C@H](CO)N1C[C@H](C)[C@@H](CN(C)S(=O)(=O)c2ccccc2)OCCCC[C@H](C)Oc2ccc(NC(=O)NC3CCCCC3)cc2C1=O`: the inhibition is 0.616%.

As to `CO[C@@H](CN(C)S(=O)(=O)c1ccccc1)[C@H](C)CN(Cc1ccccc1Cl)[C@H](C)CO`, the inhibition was 1.1%.

Consider `C/C=C/c1ccccc1[C@@H]1[C@@H](C#N)N(C(=O)Cc2ccccn2)[C@H]1CO`, for which the inhibition was 0.483%.

With `COc1ccc2c3c(n(C)c2c1)[C@H](CO)N(C(=O)NC(C)C)CC31CCN(C(=O)NC(C)C)CC1`, the inhibition was 0.238%.

Take `COCC(=O)N1[C@H](CO)[C@H](c2ccccc2)C12CN(C(=O)NC1CCCCC1)C2`: the inhibition is 0.705%.

Turning to `CN1C[C@H]2[C@@H](c3ccccc31)[C@@H](CO)N2C(=O)Nc1ccccc1`, the inhibition was -2.7%.

Turning to `COc1ccc(C#Cc2ccc([C@H]3[C@H]4CN(C(=O)c5ccncc5)CC(=O)N4[C@H]3CO)cc2)cc1`, the inhibition is -3.07%.
